# Screens (PubChem BioAssay)
# HIV Env fusion: inhibitors of HIV-1 Env-driven cell-cell fusion, primary screen, HeLa-JRFL effector, CEM21 target cells, luciferase | inhibition, % at 12.3 µM | 360,000 compounds, 1.1% hits | AID 651610, 2012;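 active = mean replicate inhibition score of at least 50 and every replicate individually at or above 50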;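 note: 0% = plate neutral controls and 100% = maraviroc near 300 nM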
# V-ATPase pH: regulators of yeast V-ATPase proton pumping, primary screen, pHLuorin cytosolic pH fluorescence; S. cerevisiae; response, % at 10 µM; 350,000 compounds, 0.37% hits; AID 504577, 2011; in the data active = response mostly above about 7.3%, no sharp cut-off; inactive = mostly below about 5.4%; note: actives read high
# NR2E3 ag-1: inhibitors of NR2E3-RetCOR corepressor binding, primary screen, NR2E3 agonist project, biochemical, TR-FRET, GST-NR2E3, biotin-RetCOR | Photoreceptor-specific nuclear receptor (Homo sapiens), Q9Y5X4 | 1536-well | inhibition of corepressor binding, % at 4.78 µM | 320,000 compounds, 0.12% hits | AID 2300, 2010;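 active = percent inhibition above the cutoff of mean plus 3 SD of all tested compounds, set per screening campaign, cut at about 20% in these data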;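 note: 0% = DMSO wells and 100% = biotin wells as full block of FRET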
# Target sequence (Q9Y5X4 whole entry, looked up): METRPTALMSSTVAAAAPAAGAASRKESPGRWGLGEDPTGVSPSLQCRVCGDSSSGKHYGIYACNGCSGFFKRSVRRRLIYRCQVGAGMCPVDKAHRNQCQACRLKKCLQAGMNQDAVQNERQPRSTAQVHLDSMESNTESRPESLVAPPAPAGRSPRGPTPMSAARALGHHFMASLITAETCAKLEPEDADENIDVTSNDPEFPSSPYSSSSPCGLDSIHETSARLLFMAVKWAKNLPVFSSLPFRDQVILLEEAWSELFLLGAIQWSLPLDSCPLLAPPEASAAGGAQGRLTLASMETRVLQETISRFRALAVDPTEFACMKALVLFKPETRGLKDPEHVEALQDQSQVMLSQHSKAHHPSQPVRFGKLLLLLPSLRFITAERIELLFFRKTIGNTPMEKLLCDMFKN
#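 Material: NR2E3–RetCOR corepressor complex | Quantity: 1.35 nM GST-tagged NR2E3 final | Schedule: 5 h at 4 °C | Replication: Singlicate compound wells | Reagent: RetCOR corepressor, biotinylated, 7 nM | Controls: Biotin wells as high control, 0.6% DMSO wells as low control | Signal: TR-FRET, Eu(K)-anti-GST donor, streptavidin-D2 acceptor, ex 340, em 617/671 nm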
# GAA850 FXN act: FXN promoter activators, primary screen, cell-based, luciferase luminescence, HEK293 lucGAA850; HEK293 lucGAA850 FXN promoter luciferase reporter, 24 h; percent of 10 µM SAHA response; activation, % at 6 µM; 360,000 compounds, 0.56% hits;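 active = activation above the average of all compounds screened plus 3 SD, cutoff fixed separately per campaign, cut at about 7.5% in these data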;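 note: 0% = DMSO wells and 100% = 10 µM SAHA wells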
# GalR3 antag: GalR3 antagonists in HEK293 cells, primary screen, cell-based, fluorescence readout | Galanin receptor type 3 (Homo sapiens), O60755 | HEK293 GalR3-CNG cAMP membrane potential fluorescence; galR3 body fused to GalR1 C-terminus | inhibition, % at 3 µM | 360,000 compounds, 0.44% hits | AID 651719, 2012;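 active = inhibition above the screen-wide average plus 3 SD, cut at about 13% in these data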;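 note: forskolin and galanin both at EC90 stimulate the cells; cAMP rise reported by CNG channel membrane potential dye signal; 0% = forskolin plus galanin with DMSO and 100% = forskolin alone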
# Target sequence (O60755 1-299 limits assumed): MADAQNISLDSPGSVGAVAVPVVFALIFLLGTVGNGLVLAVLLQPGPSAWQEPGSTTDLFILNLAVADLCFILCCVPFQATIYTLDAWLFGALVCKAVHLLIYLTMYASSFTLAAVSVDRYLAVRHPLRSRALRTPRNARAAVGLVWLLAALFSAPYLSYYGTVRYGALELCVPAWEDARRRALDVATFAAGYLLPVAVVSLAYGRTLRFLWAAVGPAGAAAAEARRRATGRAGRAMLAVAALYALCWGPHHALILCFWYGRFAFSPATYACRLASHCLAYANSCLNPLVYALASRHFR
# NR2E3 ag-2: NR2E3 agonists in two-hybrid cells, primary screen, cell-based, luminescence, CHO-S, Gal4-NCOR/VP16-NR2E3; Photoreceptor-specific nuclear receptor (Homo sapiens), Q9Y5X4; luciferase; inhibition of corepressor binding, % at 3.98 µM; 360,000 compounds, 0.35% hits;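 active = inhibition above the mean of all tested compounds plus 3 SD, cut at about 70% in these data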;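 note: 0% = DMSO with NR2E3 transfected cells and 100% = cells lacking NR2E3 construct; higher means lower luciferase signal from less NR2E3 corepressor binding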
# * marks the source's active call; other numbers are inactive results; i = inactive; x = no result shown; [ ] = remark or other dose. Compounds with a hit are over-represented: about 2.2% of the library has one in this group of screens.
SMILES,HIV Env fusion,V-ATPase pH,NR2E3 ag-1,GAA850 FXN act,GalR3 antag,NR2E3 ag-2
C=CCn1c(SCC(=O)NCCc2ccccc2)nc2c([nH]c3ccccc32)c1=O,57*,-3,-1,3,-3,-4
Cc1ccc(CSCCNC(=O)c2ccc(Cl)c(S(=O)(=O)N3CCOCC3)c2)cc1,85*,-3,3,-3,-6,-15
C[C@H]1CN([C@@H](C)CO)C(=O)Cc2cc(NC(=O)C3CC3)ccc2O[C@H]1CN(C)S(=O)(=O)c1cccs1,34[16.7 µM],x,x,x,x,x
COc1ccc(CN(C)C[C@@H]2Oc3ccc(NC(=O)Cn4cnnn4)cc3C(=O)N([C@H](C)CO)C[C@H]2C)cc1,-15[16.7 µM],x,x,x,x,x
CCN1CCN(c2nc(-c3ccccn3)nc3ccccc23)CC1,-16,1,2,3,-3,1
O=C1c2sc3nc4ccccc4n3c2C(=O)N1c1ccccc1Cl,x,10*,3,4,-3,1
Cc1ccc(-c2nnc(N3CCN(C(=O)COc4ccccc4)CC3)c3ccccc23)cc1,68*,0,1,-2,-2,31
CNC(=O)c1cc(NC(=O)CCn2nc(-c3ccc(C)cc3)c3ccccc3c2=O)ccc1OC,62*,-1,-3,3,-2,1
CCOC(=O)c1c(C)[nH]c(C)c1C(=O)COC(=O)[C@@H](NC(=O)c1ccccc1OCC)C(C)C,102*,0,-1,4,-5,18
CC(C)C[C@H](NC(=O)c1nc[nH]c1C(=O)NCC(=O)OC(C)(C)C)C(=O)OC(C)(C)C,-4,-2,2,-2,-7,-35
COc1ccc(-c2cc([N+](=O)[O-])ccc2OCC(=O)N(C)CC(=O)Nc2ccc(C)cc2)cc1,104*,4,x,7,-3,-18
C[C@@H](O)C#Cc1ccc2c(c1)O[C@@H](CN(C)C(=O)CC1CC1)[C@@H](C)CN([C@@H](C)CO)S2(=O)=O,-19[16.7 µM],x,x,x,x,x
Cc1noc(C)c1COC(=O)c1ccc(F)c(S(=O)(=O)N2CCCCC2)c1,15,-1,0,1,0,-25
C=CC[C@]1(C(=O)NCc2ccccc2)COC(c2ccc(OCCCO)cc2)=N1,-3[16.7 µM],x,x,x,x,x
O=C(NC1CCCCC1)C(c1ccc(C(F)(F)F)cc1)n1c(=O)c(-c2ccccc2)nc2ccccc21 (stereo not drawn),-1,x,x,x,-6,x
CO[C@@H]1CN(C)C(=O)c2cc(NC(=O)NC(C)C)ccc2OC[C@H](C)NC[C@H]1C,-5[16.7 µM],x,x,x,x,x
C[C@H](CO)N1C[C@H](C)[C@H](CN(C)C(=O)Cc2ccccc2)OCc2ccccc2-c2c(n(C)c3ccccc23)C1=O,58*[16.7 µM],x,x,x,x,x
CS(=O)(=O)Nc1ccc2c(c1)[C@H]1C[C@H](CC(=O)N3CCc4ccccc4C3)O[C@H](CO)[C@H]1O2,63*[16.7 µM],x,x,x,x,x
Cc1noc(C)c1S(=O)(=O)N(C)C[C@H]1OCCCC[C@H](C)Oc2ccc(NC(=O)c3ccccc3)cc2C(=O)N([C@H](C)CO)C[C@@H]1C,-14[16.7 µM],x,x,x,x,x
C[C@H]1CN([C@@H](C)CO)C(=O)Cc2cc(NC(=O)Nc3ccc4c(c3)OCO4)ccc2O[C@H]1CN(C)S(=O)(=O)c1cccs1,92*[16.7 µM],x,x,x,x,x
CCc1nc2ccccc2c(C(=O)OCC(=O)Nc2cccc(S(=O)(=O)N3CCOCC3)c2)c1C,100*,0,2,-6,-3,-17
CCCCNC(=O)N(O)C1N(/N=C/c2ccco2)C(=S)SC1(C)C (stereo not drawn),-6,-1,1,0,-2,9
C=CCn1c(SCc2ccc(F)cc2)nc2c1c(=O)[nH]c(=O)n2C,5,1,0,23*,4,16
CO[C@H]1CN(C)C(=O)c2cc(NC(=O)Nc3cccc(Cl)c3)ccc2OC[C@H](C)NC[C@H]1C,15[16.7 µM],x,x,x,x,x
O=C(Nc1ccc(F)cc1)C1CCCN1S(=O)(=O)c1ccc(Br)cc1 (stereo not drawn),81*,-1,-2,0,-6,5
SMILES,HIV Env fusion,V-ATPase pH,NR2E3 ag-1,GAA850 FXN act,GalR3 antag,NR2E3 ag-2
CC(C)NC(=O)N(C)C[C@@H]1Oc2ccc(NC(=O)C3CC3)cc2CC(=O)N([C@H](C)CO)C[C@H]1C,62*[16.7 µM],x,x,x,x,x
O=C(OCc1cc(=O)n2c(n1)sc1ccccc12)c1ccc(O)cc1,-21,6,-3,5,-3,-45
COc1ccc(NC(=O)C2CCN(c3nc(-c4ccc(OC)cc4)no3)CC2)cc1,12,-2,0,-7,x,-25
COc1ccccc1CN(C)C(=O)CN1CCN(C(=O)c2cccs2)CC1,68*,-3,1,3,-8,16
Cc1cccc(NC(=O)Nc2ccc(Br)cc2)n1,-44,0,1,5,-7,-79
O=C(CSc1nnc2ccc(-c3ccc(F)cc3)nn12)N1CCCC1,15,20*,-1,0,-5,-17
Cc1ccc([N+](=O)[O-])cc1NC(=O)c1ccccc1,3,0,2,-1,1,28
C[C@@H]1CN([C@@H](C)CO)S(=O)(=O)c2ccc(/C=C/c3ccccc3)cc2O[C@@H]1CN(C)C(=O)NC1CCCC1,-7[16.7 µM],x,x,x,x,x
CC(=O)Nc1ccc2[nH]c3ccccc3c2c1,x,-1,0,1,-9,-25
COCCNC(=O)C[C@H]1C[C@@H]2c3cc(NC(=O)Nc4ccccc4F)ccc3O[C@@H]2[C@@H](CO)O1,13[16.7 µM],x,x,x,x,x
CN(C)CCC(=O)N1C/C(=C/c2ccccc2)C(=O)/C(=C\c2ccccc2)C1,75*,11,x,-15,2,39
CC(C)c1ccc(S(=O)(=O)N2CCN(CC(O)CN3CCOCC3)CC2)cc1 (stereo not drawn),5,-1,0,0,-7,-11
O=C(CSc1ccc(-c2cccc([N+](=O)[O-])c2)nn1)N1CCCC1,0,-4,6,3,-2,-1
Cc1cc(C(=O)CN2C(=O)c3ccccc3S2(=O)=O)c(C)n1CC1CCCO1 (stereo not drawn),115*,1,1,-18,5,23
N#C/C(=C\c1ccc([N+](=O)[O-])o1)C(=O)Nc1ccc(F)cc1,5,114*,3,2,-1,-16
COc1ccccc1NC(=O)N[C@@H]1C=C[C@H](CC(=O)NCc2ccc(Cl)c(Cl)c2)O[C@@H]1CO,74*[16.7 µM],x,x,x,x,x
